Results as given in ChEMBL document CHEMBL4622996, “Discovery of Vixotrigine: A Novel Use-Dependent Sodium Channel Blocker for the Treatment of Trigeminal Neuralgia” (ACS Med Chem Lett, 2020).
Active and inactive are the calls of the source. No cut-off for these calls is given here.

Columns and labels:
[1] = Tmax in dog at 3 mg/kg, po; assay type: ADME, organism-based, Canis lupus familiaris; conditions: in vivo
[2] = target: ATP-dependent translocase ABCB1 (Homo sapiens, UniProt P08183); assay: Inhibition of P-glycoprotein (unknown origin) upto 100 uM
ATP-dependent translocase ABCB1, sequence (P08183 whole entry): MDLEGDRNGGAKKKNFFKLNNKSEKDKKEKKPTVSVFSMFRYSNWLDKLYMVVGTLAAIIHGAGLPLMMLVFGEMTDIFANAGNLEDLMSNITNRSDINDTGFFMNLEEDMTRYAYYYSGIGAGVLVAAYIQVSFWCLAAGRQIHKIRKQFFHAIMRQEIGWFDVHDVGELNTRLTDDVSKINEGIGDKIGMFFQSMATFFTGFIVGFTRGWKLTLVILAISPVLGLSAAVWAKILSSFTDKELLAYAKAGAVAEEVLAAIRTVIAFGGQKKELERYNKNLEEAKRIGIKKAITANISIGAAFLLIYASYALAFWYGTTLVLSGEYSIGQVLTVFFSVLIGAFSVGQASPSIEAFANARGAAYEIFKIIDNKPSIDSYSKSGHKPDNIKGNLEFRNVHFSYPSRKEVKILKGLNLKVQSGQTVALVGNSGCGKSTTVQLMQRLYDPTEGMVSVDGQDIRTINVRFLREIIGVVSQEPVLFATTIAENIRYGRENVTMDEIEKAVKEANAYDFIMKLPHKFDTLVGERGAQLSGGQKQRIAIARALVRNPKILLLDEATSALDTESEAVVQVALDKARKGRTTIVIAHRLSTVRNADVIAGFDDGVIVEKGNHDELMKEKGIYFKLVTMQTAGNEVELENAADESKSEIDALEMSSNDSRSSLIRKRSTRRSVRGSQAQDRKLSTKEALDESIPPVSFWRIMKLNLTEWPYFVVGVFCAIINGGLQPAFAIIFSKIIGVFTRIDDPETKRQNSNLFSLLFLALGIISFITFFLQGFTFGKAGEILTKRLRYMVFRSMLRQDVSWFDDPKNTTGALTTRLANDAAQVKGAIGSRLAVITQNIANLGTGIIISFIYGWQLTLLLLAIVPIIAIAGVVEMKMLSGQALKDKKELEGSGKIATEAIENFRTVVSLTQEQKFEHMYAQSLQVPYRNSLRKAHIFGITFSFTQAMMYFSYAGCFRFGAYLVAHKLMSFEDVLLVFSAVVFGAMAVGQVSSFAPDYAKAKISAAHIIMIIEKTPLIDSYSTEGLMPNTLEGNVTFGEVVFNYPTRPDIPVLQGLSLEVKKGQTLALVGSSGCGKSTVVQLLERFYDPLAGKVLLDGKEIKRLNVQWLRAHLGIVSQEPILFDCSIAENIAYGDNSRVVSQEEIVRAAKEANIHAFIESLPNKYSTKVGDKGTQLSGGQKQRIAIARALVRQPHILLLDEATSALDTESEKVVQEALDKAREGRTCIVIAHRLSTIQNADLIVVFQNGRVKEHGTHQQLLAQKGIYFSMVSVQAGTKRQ

[3] = Ratio of drug level in brain to blood in rat; assay type: ADME, tissue-based; conditions: read-out: Kbb
[4] = Tmax in rat at 3 mg/kg, po; assay type: ADME, organism-based; conditions: in vivo
[5] = tested on: Rattus norvegicus; assay: Antinociceptive activity in rat model of chronic constriction injury-induced neuropathic pain assessed as inhibition of mechanical allodynia at 0.5 to 5 mg/kg, po BID administered 22 days post surgery and measured after 6 to 8 days; assay type: functional, organism-based
In short: (§1)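 Chronic constriction injury neuropathic pain model in rat; oral dosing at 0.5 or 5 mg/kg BID starting day 22; mechanical allodynia read after 6 and 8 days of dosing; gabapentin 30 mg/kg po BID as positive control. Free plasma levels sampled on day 8, 0.5 h postdose.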

[6] = target: T1, Amine oxidase [flavin-containing] A (Homo sapiens, UniProt P21397); assay: Inhibition of MAO-A (unknown origin)
T1 sequence (P21397 whole entry): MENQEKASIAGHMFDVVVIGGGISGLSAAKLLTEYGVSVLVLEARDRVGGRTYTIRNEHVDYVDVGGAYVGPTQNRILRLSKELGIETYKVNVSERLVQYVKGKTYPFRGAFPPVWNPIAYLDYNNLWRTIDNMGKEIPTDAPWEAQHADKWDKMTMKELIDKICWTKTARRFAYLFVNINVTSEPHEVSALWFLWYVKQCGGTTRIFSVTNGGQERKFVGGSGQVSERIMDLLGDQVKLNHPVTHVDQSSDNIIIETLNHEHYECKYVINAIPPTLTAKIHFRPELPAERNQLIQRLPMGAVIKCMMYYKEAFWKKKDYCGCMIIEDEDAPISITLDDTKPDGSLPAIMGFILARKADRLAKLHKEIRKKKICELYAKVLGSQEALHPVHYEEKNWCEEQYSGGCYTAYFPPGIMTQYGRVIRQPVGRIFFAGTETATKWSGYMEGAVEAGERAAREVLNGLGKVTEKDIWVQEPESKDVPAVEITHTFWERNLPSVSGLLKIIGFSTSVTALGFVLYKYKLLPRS

[7] = Free plasma concentration in rat model of chronic constriction injury-induced neuropathic pain at 5 mg/kg, po BID administered 22 days post surgery and measured on day 8 at 0.5 hrs post-dose; assay type: ADME, organism-based; conditions: in vivo; in short: as §1
[8] = Cmax in rat at 3 mg/kg, po; assay type: ADME, organism-based; parameters: dose 3 mg/kg, route oral; conditions: in vivo
[9] = target: T2, Solute carrier family 22 member 6 (Homo sapiens, UniProt Q4U2R8); assay: Inhibition of OAT1 (unknown origin)
T2 sequence (Q4U2R8 whole entry): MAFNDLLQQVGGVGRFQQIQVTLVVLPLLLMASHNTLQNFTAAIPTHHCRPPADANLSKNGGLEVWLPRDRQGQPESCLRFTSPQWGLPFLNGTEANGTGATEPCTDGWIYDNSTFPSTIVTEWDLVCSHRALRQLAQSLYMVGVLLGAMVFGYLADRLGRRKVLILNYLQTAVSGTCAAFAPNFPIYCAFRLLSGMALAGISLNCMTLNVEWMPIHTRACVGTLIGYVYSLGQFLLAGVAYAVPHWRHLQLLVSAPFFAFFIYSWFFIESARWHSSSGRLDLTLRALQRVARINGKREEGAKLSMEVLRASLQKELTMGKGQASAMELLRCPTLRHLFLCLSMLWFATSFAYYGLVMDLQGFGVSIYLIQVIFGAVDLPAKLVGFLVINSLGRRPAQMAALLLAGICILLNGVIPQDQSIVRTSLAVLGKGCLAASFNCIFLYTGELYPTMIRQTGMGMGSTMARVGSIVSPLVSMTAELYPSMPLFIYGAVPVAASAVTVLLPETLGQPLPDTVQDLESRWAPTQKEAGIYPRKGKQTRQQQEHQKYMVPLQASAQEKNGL

[10] = target: Cytochrome P450 2C19 (Homo sapiens, UniProt P33261); assay: Inhibition of CYP2C19 (unknown origin); assay type: ADME
Cytochrome P450 2C19, sequence (P33261 whole entry): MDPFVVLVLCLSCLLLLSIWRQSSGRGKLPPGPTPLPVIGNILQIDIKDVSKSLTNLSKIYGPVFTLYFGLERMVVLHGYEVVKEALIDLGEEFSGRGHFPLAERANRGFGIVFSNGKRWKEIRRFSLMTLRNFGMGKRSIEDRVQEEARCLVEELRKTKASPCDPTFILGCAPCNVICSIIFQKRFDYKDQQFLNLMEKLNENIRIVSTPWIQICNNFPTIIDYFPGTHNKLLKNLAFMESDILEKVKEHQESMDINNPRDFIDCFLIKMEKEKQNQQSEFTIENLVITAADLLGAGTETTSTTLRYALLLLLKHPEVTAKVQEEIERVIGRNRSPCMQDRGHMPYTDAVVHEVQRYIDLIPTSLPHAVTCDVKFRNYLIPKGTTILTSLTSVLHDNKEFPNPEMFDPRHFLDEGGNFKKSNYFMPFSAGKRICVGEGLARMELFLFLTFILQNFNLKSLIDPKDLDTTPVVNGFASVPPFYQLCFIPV

[11] = Oral bioavailability in rat at 3 mg/kg; assay type: ADME, organism-based; conditions: in vivo
[12] = tested on: Rattus norvegicus; assay: Antiinflammatory activity in complete Freund's adjuvant-induced knee joint rat model of subchronic inflammation assessed as inhibition of CFA-induced hypersensitivity to pain at 1 mg/kg, BID; assay type: functional, organism-based
In short: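 CFA-induced knee joint model of subchronic inflammation; oral 1 mg/kg BID over a 5-day dosing period; reversal of hypersensitivity compared against celecoxib.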

[13] = Half life in dog at 0.5 mg/kg, iv; assay type: ADME, organism-based, Canis lupus familiaris; conditions: in vivo
[14] = Cmax in monkey at 3 mg/kg, po; assay type: ADME, organism-based, Macaca mulatta; parameters: dose 3 mg/kg, route oral; conditions: rhesus monkey, in vivo
[15] = Volume of distribution in steady state in monkey at 0.5 mg/kg, iv; assay type: ADME, organism-based, Macaca mulatta; conditions: rhesus monkey, in vivo, read-out: Vdss
[16] = target: T3, Broad substrate specificity ATP-binding cassette transporter ABCG2 (Homo sapiens, UniProt Q9UNQ0); assay: Inhibition of BCRP (unknown origin)
T3 sequence (Q9UNQ0 whole entry): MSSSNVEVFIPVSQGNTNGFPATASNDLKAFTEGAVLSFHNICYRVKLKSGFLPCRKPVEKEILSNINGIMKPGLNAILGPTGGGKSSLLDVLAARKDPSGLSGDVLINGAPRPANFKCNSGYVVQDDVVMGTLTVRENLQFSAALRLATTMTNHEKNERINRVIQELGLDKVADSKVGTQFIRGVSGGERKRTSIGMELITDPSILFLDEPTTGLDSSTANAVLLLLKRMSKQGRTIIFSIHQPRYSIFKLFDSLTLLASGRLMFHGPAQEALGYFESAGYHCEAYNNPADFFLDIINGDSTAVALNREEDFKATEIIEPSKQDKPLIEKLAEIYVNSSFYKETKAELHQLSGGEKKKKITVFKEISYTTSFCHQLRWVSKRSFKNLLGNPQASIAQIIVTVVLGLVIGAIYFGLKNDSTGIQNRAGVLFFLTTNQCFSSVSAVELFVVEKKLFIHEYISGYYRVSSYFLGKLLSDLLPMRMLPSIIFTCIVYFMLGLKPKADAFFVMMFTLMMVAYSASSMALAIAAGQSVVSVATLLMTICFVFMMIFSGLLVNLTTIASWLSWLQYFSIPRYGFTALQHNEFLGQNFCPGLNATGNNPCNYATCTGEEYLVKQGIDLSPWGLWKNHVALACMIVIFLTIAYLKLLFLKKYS

[17] = target: Sodium channel protein type 3 subunit alpha (Homo sapiens, UniProt Q9NY46); assay: Inhibition of Nav1.3 (unknown origin) expressed in HEK293 cells assessed as 15% inhibition of sodium current incubated for 3 to 3.5 mins by electrophysiology assay; assay type: cell-based
Sodium channel protein type 3 subunit alpha, sequence (Q9NY46 whole entry, looked up): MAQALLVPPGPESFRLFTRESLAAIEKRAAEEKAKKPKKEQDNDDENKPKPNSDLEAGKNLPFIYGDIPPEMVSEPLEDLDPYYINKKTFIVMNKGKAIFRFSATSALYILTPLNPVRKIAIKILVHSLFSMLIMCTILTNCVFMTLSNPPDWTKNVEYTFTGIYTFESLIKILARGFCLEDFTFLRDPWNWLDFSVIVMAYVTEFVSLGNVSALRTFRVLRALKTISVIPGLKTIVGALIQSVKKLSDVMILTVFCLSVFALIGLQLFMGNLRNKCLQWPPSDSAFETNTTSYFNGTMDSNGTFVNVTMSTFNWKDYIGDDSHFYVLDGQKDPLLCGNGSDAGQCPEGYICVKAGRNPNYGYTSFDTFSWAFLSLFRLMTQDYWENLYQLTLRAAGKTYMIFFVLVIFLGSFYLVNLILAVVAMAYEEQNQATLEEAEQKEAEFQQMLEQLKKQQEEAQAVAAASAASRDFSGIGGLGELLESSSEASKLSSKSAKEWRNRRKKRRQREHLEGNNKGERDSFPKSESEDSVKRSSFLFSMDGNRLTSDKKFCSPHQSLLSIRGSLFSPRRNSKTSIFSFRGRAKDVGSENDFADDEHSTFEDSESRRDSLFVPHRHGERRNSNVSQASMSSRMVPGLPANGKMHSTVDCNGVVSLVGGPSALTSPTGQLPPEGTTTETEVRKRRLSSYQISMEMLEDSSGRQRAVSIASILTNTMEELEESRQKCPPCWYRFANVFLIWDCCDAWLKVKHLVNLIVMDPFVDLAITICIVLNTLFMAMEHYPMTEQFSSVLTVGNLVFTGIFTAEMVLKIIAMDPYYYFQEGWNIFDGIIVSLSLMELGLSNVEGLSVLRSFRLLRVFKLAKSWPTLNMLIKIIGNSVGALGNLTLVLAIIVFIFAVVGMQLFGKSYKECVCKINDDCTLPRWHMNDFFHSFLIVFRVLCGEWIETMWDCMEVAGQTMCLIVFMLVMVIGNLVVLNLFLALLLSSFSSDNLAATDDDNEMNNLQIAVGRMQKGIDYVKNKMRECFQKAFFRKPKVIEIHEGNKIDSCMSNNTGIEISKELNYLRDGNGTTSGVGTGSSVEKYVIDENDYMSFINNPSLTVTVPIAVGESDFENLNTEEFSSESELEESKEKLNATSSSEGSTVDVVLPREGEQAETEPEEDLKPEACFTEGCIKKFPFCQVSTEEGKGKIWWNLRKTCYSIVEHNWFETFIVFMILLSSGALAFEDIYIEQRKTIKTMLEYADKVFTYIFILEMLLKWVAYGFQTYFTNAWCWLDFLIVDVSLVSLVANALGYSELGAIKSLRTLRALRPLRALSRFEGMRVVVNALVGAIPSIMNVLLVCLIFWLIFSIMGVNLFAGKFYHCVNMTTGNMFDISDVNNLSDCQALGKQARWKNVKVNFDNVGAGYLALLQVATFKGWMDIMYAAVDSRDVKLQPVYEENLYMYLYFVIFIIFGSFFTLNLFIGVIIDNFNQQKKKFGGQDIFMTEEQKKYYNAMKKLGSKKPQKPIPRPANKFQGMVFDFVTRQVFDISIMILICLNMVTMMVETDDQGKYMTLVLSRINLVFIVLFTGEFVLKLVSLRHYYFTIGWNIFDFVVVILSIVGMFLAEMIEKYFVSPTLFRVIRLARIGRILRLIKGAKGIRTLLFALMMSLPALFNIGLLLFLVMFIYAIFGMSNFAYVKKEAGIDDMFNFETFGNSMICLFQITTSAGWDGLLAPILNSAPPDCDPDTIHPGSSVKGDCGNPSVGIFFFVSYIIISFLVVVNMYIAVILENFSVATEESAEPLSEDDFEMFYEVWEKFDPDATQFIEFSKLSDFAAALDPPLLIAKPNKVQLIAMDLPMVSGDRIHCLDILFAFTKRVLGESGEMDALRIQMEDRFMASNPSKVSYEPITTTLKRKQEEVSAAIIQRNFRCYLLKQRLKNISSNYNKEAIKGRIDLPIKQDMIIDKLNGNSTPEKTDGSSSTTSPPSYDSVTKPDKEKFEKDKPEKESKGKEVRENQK
In short: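 HEK293 cells stably expressing NaV1.3, grown in DMEM-F12 with 10% FBS at 37 °C, dissociated at 50–70% confluency; IonWorksHT planar patch clamp at 21–23 °C, amphotericin perforated access; intracellular K-gluconate 100, KCl 40, MgCl2 3.2, EGTA 3, HEPES 5 mM, pH 7.3.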

## Cl.NC(=O)[C@@H]1CC[C@H](c2ccc(OCc3ccccc3F)cc2)N1 [RAXATRIGINE HYDROCHLORIDE]
[1]
  Tmax: 45 min
[2]
  inhibition (INH): Not Active
[3]
  Kp: 6.8
[4]
  Tmax: 30 min
[5]
  Activity: Active
[6]
  Ki: > 10 µM
[7]
  Cp(f): 23.4 ng/mL
[8]
  Cmax: 226 ng/mL
[9]
  inhibition (INH): Not Active
[10]
  IC50: 79 µM
[11]
  bioavailability: 43%
[12]
  Activity: Active
[13]
  half-life: 132 min
[14]
  Cmax: 730 ng/mL
[15]
  Vd: 2 L/kg
[16]
  inhibition (INH): Not Active
[17]
  log(activity): -5.5
